Assay results reported in ChEMBL document CHEMBL4765336, “Discovery of coumarin derivatives as potent and selective cyclin-dependent kinase 9 (CDK9) inhibitors with high antitumour activity” (Eur J Med Chem, 2020).

What was measured:
[1] = biological target: CDK2/Cyclin A2 (Homo sapiens, UniProt P24941); assay: Inhibition of CDK2/Cyclin A (unknown origin) preincubated for 20 mins followed by ATP addition and measured after 120 mins in presence of [33P-gamma] ATP by hotspot kinase assay; assay type: protein-complex assay
Procedure, shortened: (§1)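 Radiometric filter-binding assay: kinase and substrate in 20 mM Hepes pH 7.5, 10 mM MgCl2, 1 mM EGTA, 0.02% Brij35, 0.02 mg/mL BSA, 0.1 mM Na3VO4, 2 mM DTT, 1% DMSO. Compound (top 1/10/27 μM, 3-fold serial dilutions) preincubated 20 min at 25 °C. ATP plus [γ-33P]ATP added to 10 μM final, reacted 120 min at 25 °C. IC50 from curve fit, duplicate mean.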

[2] = biological target: CDK9/cyclin T1 (Homo sapiens, UniProt P50750); assay: Inhibition of CDK9/Cyclin T1 (unknown origin) preincubated for 20 mins followed by ATP addition and measured after 120 mins in presence of [33P-gamma] ATP by hotspot kinase assay; assay type: protein-complex assay
CDK9/cyclin T1, sequence (O60563 whole entry): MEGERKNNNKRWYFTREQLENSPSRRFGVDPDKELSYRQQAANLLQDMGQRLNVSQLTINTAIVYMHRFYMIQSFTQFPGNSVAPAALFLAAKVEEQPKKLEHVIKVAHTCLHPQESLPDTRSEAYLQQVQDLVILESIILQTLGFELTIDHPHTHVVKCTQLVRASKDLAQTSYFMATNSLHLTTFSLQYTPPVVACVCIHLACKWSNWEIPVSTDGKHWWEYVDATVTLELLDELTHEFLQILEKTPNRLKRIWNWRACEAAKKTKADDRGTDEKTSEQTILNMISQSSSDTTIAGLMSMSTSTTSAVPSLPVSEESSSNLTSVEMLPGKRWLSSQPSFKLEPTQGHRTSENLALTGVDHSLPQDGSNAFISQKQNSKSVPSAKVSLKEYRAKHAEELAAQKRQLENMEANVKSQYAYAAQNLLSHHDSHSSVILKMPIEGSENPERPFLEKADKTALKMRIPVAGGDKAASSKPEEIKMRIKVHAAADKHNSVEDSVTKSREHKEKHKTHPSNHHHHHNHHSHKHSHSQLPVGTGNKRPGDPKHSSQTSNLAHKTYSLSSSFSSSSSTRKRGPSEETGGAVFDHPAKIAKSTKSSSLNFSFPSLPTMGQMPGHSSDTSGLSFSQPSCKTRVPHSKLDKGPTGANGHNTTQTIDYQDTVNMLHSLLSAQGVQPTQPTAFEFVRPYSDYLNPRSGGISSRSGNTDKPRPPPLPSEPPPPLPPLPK
CDK9/cyclin T1, sequence (P50750 whole entry): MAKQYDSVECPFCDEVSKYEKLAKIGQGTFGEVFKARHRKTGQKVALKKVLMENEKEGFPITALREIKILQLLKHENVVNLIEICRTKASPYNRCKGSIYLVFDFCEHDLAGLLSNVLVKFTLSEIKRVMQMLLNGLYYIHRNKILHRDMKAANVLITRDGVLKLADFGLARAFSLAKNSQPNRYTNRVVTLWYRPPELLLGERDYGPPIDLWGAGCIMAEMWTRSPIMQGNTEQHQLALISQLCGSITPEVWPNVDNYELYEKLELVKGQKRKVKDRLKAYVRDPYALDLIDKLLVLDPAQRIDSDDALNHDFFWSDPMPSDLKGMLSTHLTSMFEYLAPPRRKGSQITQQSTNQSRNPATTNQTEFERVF

[3] = test system: MV4-11; assay: Antiproliferative activity against human MV4-11 cells assessed as inhibition of cell growth incubated for 72 hrs by Celltiter-Glo luminescent assay; assay type: functional, cell-based; conditions: MV4-11, 72 h
Procedure, shortened: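 Cells seeded in growth medium and held overnight at 37 °C; medium-only wells served as background. DMSO stocks were diluted in medium to 3× final and added; cells incubated 72 h at 37 °C, 5% CO2. Viability read by CellTiter-Glo luminescence after 60 min at room temperature. IC50 from curve fit, mean of duplicate.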

[4] = biological target: CDK2/Cyclin A2 (Homo sapiens) (UniProt P24941+P20248); assay: Inhibition of CDK2/Cyclin A (unknown origin) assessed as enzyme activity at 1 uM preincubated for 20 mins followed by ATP addition and measured after 120 mins in presence of [33P-gamma] ATP by hotspot kinase assay relative to control; assay type: protein-complex assay; set-up: scale not given: the % may be the effect or the level left; conditions: time 140.0 min
Procedure, shortened: (§2)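 Radiometric filter-binding kinase assay, buffer pH 7.5 with 10 mM MgCl2 and 1% DMSO. Compound tested at a single 1.0 μM, preincubated 20 min at 25 °C. Reaction started with ATP/[γ-33P]ATP at 10 μM final, run 120 min at 25 °C. Remaining % enzyme activity reported, n=2.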

[5] = biological target: CDK9/Cyclin K (Homo sapiens, UniProt P50750); assay: Inhibition of CDK9/Cyclin K (unknown origin) preincubated for 20 mins followed by ATP addition and measured after 120 mins in presence of [33P-gamma] ATP by hotspot kinase assay; assay type: protein-complex assay
CDK9/Cyclin K, sequence (P50750 whole entry): as above
CDK9/Cyclin K, sequence (O75909 whole entry, further chain): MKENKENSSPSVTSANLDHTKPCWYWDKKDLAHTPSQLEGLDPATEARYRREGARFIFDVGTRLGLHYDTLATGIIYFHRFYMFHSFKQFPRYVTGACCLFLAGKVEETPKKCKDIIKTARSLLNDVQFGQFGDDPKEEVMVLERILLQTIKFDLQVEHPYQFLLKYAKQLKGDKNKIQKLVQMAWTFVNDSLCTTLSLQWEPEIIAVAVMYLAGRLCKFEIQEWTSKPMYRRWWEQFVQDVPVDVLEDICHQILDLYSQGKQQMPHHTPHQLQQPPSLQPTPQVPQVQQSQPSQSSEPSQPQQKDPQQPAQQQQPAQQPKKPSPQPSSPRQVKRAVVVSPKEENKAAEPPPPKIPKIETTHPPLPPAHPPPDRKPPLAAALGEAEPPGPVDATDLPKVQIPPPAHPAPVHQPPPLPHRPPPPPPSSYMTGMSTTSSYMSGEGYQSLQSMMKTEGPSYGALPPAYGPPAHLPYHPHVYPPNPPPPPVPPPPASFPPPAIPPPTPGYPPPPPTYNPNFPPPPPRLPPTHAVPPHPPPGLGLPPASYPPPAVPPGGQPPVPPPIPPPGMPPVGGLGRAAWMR
Procedure, shortened: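 HotSpot radioisotope filter-binding assay. Kinase and substrate were mixed at room temperature in 20 mM Hepes pH 7.5 with 10 mM MgCl2, 1 mM EGTA, 0.02% Brij35, 0.02 mg/mL BSA, 0.1 mM Na3VO4, 2 mM DTT and 1% DMSO. Compound was added in a 3-fold dilution series starting at 1, 10 or 27 μM and preincubated 20 min at 25 °C. ATP plus [γ-33P]ATP (10 μM final) was then added for 120 min at 25 °C. IC50 from curve fit, duplicate mean.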

[6] = biological target: Cyclin-dependent kinase 7/ cyclin H (Homo sapiens, UniProt P50613); assay: Inhibition of CDK7/Cyclin H (unknown origin) preincubated for 20 mins followed by ATP addition and measured after 120 mins in presence of [33P-gamma] ATP by hotspot kinase assay; assay type: protein-complex assay; procedure, shortened: as §1
Cyclin-dependent kinase 7/ cyclin H, sequence (P51946 whole entry): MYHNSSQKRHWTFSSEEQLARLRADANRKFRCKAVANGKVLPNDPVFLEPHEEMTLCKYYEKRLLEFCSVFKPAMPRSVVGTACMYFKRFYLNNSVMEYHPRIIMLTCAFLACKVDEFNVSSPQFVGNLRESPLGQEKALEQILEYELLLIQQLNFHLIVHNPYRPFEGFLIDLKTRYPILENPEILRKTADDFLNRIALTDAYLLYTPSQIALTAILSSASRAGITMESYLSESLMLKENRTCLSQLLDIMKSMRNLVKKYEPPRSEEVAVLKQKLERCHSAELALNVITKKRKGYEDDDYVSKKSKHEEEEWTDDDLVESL
Cyclin-dependent kinase 7/ cyclin H, sequence (P50613 whole entry): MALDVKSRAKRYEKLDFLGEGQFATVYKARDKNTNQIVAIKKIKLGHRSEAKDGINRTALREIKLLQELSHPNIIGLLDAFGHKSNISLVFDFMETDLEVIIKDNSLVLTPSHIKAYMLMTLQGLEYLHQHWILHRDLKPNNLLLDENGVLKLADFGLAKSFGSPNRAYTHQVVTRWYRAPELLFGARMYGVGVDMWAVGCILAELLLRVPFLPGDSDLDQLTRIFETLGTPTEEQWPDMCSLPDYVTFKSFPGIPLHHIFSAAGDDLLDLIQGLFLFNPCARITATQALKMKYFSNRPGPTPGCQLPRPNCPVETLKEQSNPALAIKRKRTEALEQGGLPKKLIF

[7] = organism: Homo sapiens; assay: Selectivity index, ratio of IC50 for CDK2/Cyclin A (unknown origin) to IC50 for CDK9/Cyclin T1 (unknown origin)
[8] = test system: MV4-11; assay: Antitumor activity against human MV4-11 cells xenografted in Balb/c nude mouse assessed as reduction in tumor volume at 40 mg/kg, iv administered once daily for 21 days (reference value: 1.00 g); assay type: functional; conditions: time 21 day
[9] = biological target: CDK9/cyclin T1 (Homo sapiens) (UniProt O60563+P50750); assay: Inhibition of CDK9/Cyclin T1 (unknown origin) assessed as enzyme activity at 1 uM preincubated for 20 mins followed by ATP addition and measured after 120 mins in presence of [33P-gamma] ATP by hotspot kinase assay relative to control; assay type: protein-complex assay; set-up: scale not given: the % may be the effect or the level left; conditions: time 140.0 min; procedure, shortened: as §2
[10] = Metabolic stability in monkey liver microsomes assessed as intrinsic clearance at 1 uM incubated up to 60 mins in presence of NADPH by LC-MS/MS analysis; assay type: ADME, Macaca mulatta, Microsome; conditions: rhesus monkey, read-out: CLH
Procedure, shortened: (§3)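 Liver microsomes (0.5 mg/mL) incubated at 37 °C with compound at 1.0 μM final, 3 mM MgCl2 and 1 mM NADPH in 100 mM PBS pH 7.4. Samples taken at 0, 5, 15, 30, 60 min; remaining parent measured by LC-MS/MS. k = −slope, T1/2 = 0.693/k, CLint = k/microsomal protein concentration. Midazolam served as control.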

[11] = Metabolic stability in dog liver microsomes assessed as half life at 1 uM incubated up to 60 mins in presence of NADPH by LC-MS/MS analysis; assay type: ADME, Canis lupus familiaris, Microsome; procedure, shortened: as §3
[12] = Metabolic stability in human liver microsomes assessed as half life at 1 uM incubated up to 60 mins in presence of NADPH by LC-MS/MS analysis; assay type: ADME, Microsome; procedure, shortened: as §3
[13] = Metabolic stability in dog liver microsomes assessed as intrinsic clearance at 1 uM incubated up to 60 mins in presence of NADPH by LC-MS/MS analysis; assay type: ADME, Canis lupus familiaris, Microsome; conditions: read-out: CLH; procedure, shortened: as §3
[14] = Metabolic stability in human liver microsomes assessed as intrinsic clearance at 1 uM incubated up to 60 mins in presence of NADPH by LC-MS/MS analysis; assay type: ADME, Microsome; conditions: read-out: CLH; procedure, shortened: as §3
[15] = Metabolic stability in rat liver microsomes assessed as intrinsic clearance at 1 uM incubated up to 60 mins in presence of NADPH by LC-MS/MS analysis; assay type: ADME, Microsome; conditions: read-out: CLH; procedure, shortened: as §3
[16] = Metabolic stability in rat liver microsomes assessed as half life at 1 uM incubated up to 60 mins in presence of NADPH by LC-MS/MS analysis; assay type: ADME, Microsome; procedure, shortened: as §3
[17] = Metabolic stability in monkey liver microsomes assessed as half life at 1 uM incubated up to 60 mins in presence of NADPH by LC-MS/MS analysis; assay type: ADME, Macaca mulatta, Microsome; conditions: rhesus monkey; procedure, shortened: as §3

| SMILES | IC50 [1] [nM] | IC50 [2] [nM] | IC50 [3] [nM] | Activity [4] [%] | also measured |
| --- | --- | --- | --- | --- | --- |
| COc1cc(F)ccc1-c1nc(Nc2ccc3c(N4CCOCC4)c(C(C)=O)c(=O)oc3c2)ncc1Cl | 401 | 3.6 | 1010 | – | – |
| COc1cc(F)ccc1-c1ccnc(Nc2ccc3c(N4CCCCC4)c(C(C)=O)c(=O)oc3c2)n1 | – | 6.5 | 730 | 73.1 | – |
| CC(=O)c1c(C)c2ccc(Nc3nccc(-c4cccnc4)n3)cc2oc1=O | 1210 | 184 | 12900 | – | IC50 [5]: 235 nM; IC50 [6]: > 27000 nM; Ratio IC50 [7]: 7 |
| CCN1CCN(c2c(C(C)=O)c(=O)oc3cc(Nc4nccc(-c5ccc(F)cc5OC)n4)ccc23)CC1 | – | 10.5 | 740 | 61.8 | – |
| COc1ccc(-c2ccnc(Nc3ccc4c(N5CCOCC5)c(C(C)=O)c(=O)oc4c3)n2)cc1 | – | 81.7 | 6490 | 21.6 | – |
| CCC(=O)c1c(N2CCOCC2)c2ccc(Nc3nccc(-c4ccc(F)cc4OC)n3)cc2oc1=O | 1090 | 3.6 | 430 | – | – |
| COc1ccccc1-c1ccnc(Nc2ccc3c(N4CCNCC4)cc(=O)oc3c2)n1 | 3660 | 25.3 | 1340 | – | – |
| CC(=O)c1c(N2CCOCC2)c2ccc(Nc3nccc(-c4ccccc4C)n3)cc2oc1=O | – | 489 | – | – | – |
| COc1cc(F)ccc1-c1nc(Nc2ccc3c(N4CCOCC4)cc(=O)oc3c2)ncc1F | – | 1.6 | 3110 | 22 | – |
| COc1ccccc1-c1ccnc(Nc2ccc3c(N4CCOCC4)c(C(C)=O)c(=O)oc3c2)n1 | 1280 | 3.1 | 1010 | – | – |
| COc1ccc(-c2ccnc(Nc3ccc4c(N5CCOCC5)c(C(C)=O)c(=O)oc4c3)n2)c(OC)c1 | – | 54.2 | 820 | 46.3 | – |
| CC(=O)c1c(N2CCOCC2)c2ccc(Nc3nccc(-c4ccccc4)n3)cc2oc1=O | – | 228 | – | – | – |
| Nc1ccn([C@@H]2O[C@H](CO)[C@@H](O)[C@@H]2O)c(=O)n1 [CYTARABINE] | – | – | – | – | Activity [8]: 0.26 g |
| CC(=O)c1c(N2CCOCC2)c2ccc(Nc3nccc(-c4ccccc4C(F)(F)F)n3)cc2oc1=O | – | 2490 | – | – | – |
| COc1cc(F)ccc1-c1nc(Nc2ccc3c(N4CCCNCC4)c(C(C)=O)c(=O)oc3c2)ncc1F | 496 | 1.6 | 420 | – | – |
| COc1ccc(F)cc1-c1ccnc(Nc2ccc3c(N4CCOCC4)c(C(C)=O)c(=O)oc3c2)n1 | – | 21.8 | 1740 | 49.6 | – |
| CC(=O)c1c(N2CCOCC2)c2ccc(Nc3cc(-c4ccccc4C)ncn3)cc2oc1=O | – | – | – | – | Activity [9]: 92.2% |
| COc1cc(F)ccc1-c1ccnc(Nc2ccc3c(N4CCN(C)CC4)c(C(C)=O)c(=O)oc3c2)n1 | – | 16.4 | 520 | 74.8 | – |
| CCN1CCN(c2c(C(C)=O)c(=O)oc3cc(Nc4ncc(F)c(-c5ccc(F)cc5OC)n4)ccc23)CC1 | 305 | 1.2 | 550 | – | – |
| COc1cc(F)ccc1-c1nc(Nc2ccc3c(N4CCN(C)CC4)c(C(C)=O)c(=O)oc3c2)ncc1F | 336 | 1.5 | 400 | – | – |

| SMILES | IC50 [1] [nM] | IC50 [2] [nM] | IC50 [3] [nM] | Activity [4] [%] | also measured |
| --- | --- | --- | --- | --- | --- |
| CC(=O)c1c(N2CCOCC2)c2ccc(Nc3nccc(-c4c(F)cccc4F)n3)cc2oc1=O | – | 267 | > 10000 | – | – |
| Cc1ncc2n1-c1ccc(Cl)cc1C(c1ccccc1F)=NC2 [MIDAZOLAM] | – | – | – | – | microsomal CLint at 1 µM [10]: 551 µL/min/mg; half-life at 1 µM [11]: 2.31 min; half-life at 1 µM [12]: 12.1 min; microsomal CLint at 1 µM [13]: 1500 µL/min/mg; microsomal CLint at 1 µM [14]: 287 µL/min/mg; microsomal CLint at 1 µM [15]: 908 µL/min/mg; half-life at 1 µM [16]: 3.82 min; half-life at 1 µM [17]: 6.29 min |
| COc1cccc(-c2ccnc(Nc3ccc4c(N5CCOCC5)c(C(C)=O)c(=O)oc4c3)n2)c1 | – | 18.4 | 1490 | 54.1 | – |
| CC(=O)c1c(N2CCOCC2)c2ccc(Nc3cc(-c4ccccc4C(F)(F)F)ncn3)cc2oc1=O | – | – | – | – | Activity [9]: 106% |
| COc1cccc(-c2ccnc(Nc3ccc4c(N5CCOCC5)c(C(C)=O)c(=O)oc4c3)n2)c1OC | – | – | 5070 | – | Activity [9]: 51.7% |
| CCc1c(N2CCOCC2)c2ccc(Nc3nccc(-c4ccccc4OC)n3)cc2oc1=O | 10900 | 67.3 | 4720 | – | – |
| CCC(=O)c1c(N2CCOCC2)c2ccc(Nc3ncc(F)c(-c4ccc(F)cc4OC)n3)cc2oc1=O | 338 | 0.7 | 420 | – | – |
| COc1cc(F)ccc1-c1nc(Nc2ccc3c(N4CCN(C)CC4)c(C(C)=O)c(=O)oc3c2)ncc1Cl | 642 | 1.7 | 1390 | – | – |
| COc1cc(F)ccc1-c1ccnc(Nc2ccc3c(N4CCOCC4)cc(=O)oc3c2)n1 | 1330 | 18.2 | 2280 | – | – |
| COc1cccc(F)c1-c1ccnc(Nc2ccc3c(N4CCOCC4)c(C(C)=O)c(=O)oc3c2)n1 | – | 13.7 | 520 | 58.7 | – |
| CCc1ccccc1-c1ccnc(Nc2ccc3c(N4CCOCC4)c(C(C)=O)c(=O)oc3c2)n1 | – | 66.5 | 9840 | 40.5 | – |
| CCc1ccccc1-c1cc(Nc2ccc3c(N4CCOCC4)c(C(C)=O)c(=O)oc3c2)ncn1 | – | – | – | – | Activity [9]: 90% |
| COc1ccccc1-c1ccnc(Nc2ccc3c(N4CCOCC4)cc(=O)oc3c2)n1 | – | 47.2 | 4570 | 57.9 | – |
| CC(=O)c1c(N2CCOCC2)c2ccc(Nc3nccc(-c4ccccc4[N+](=O)[O-])n3)cc2oc1=O | – | 2340 | > 10000 | – | – |
| COc1ccccc1-c1cc(Nc2ccc3c(C)c(C(C)=O)c(=O)oc3c2)ncn1 | – | 37.6 | > 10000 | 64.5 | – |
| COc1ccccc1-c1ccnc(Nc2ccc3c(C)c(C(C)=O)c(=O)oc3c2)n1 | 451 | 6.5 | 10200 | – | – |
| CC(=O)c1c(N2CCOCC2)c2ccc(Nc3cc(-c4ccccc4)ncn3)cc2oc1=O | – | – | – | – | Activity [9]: 104% |
| COc1ccccc1-c1cc(Nc2ccc3c(N4CCOCC4)c(C(C)=O)c(=O)oc3c2)ncn1 | 3420 | 210 | > 10000 | – | – |
| COc1ccccc1-c1ccnc(Nc2ccc3c(N4CCCNCC4)cc(=O)oc3c2)n1 | 2060 | 11.7 | 1680 | – | – |
